Activity calls are given as the source filed them. The rule behind the calls is not given here.
Assays:
[1] = system: ACHN; assay: Cytotoxicity against human ACHN cells; format: functional, cell-based
How it was run: (§1)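 Run within the NCI-60 human tumour cell line screen panel.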

[2] = system: A498; assay: Cytotoxicity against human A498 cells; format: functional, cell-based; how it was run: as §1
[3] = system: U-251; assay: Cytotoxicity against human U251 cells; format: functional, cell-based; how it was run: as §1
[4] = system: HOP-92; assay: Cytotoxicity against human HOP92 cells; format: functional, cell-based; how it was run: as §1
[5] = system: UACC-62; assay: Cytotoxicity against human UACC62 cells; format: functional, cell-based; how it was run: as §1
[6] = system: SF-295; assay: Cytotoxicity against human SF295 cells; format: functional, cell-based; how it was run: as §1
[7] = system: Malme-3M; assay: Cytotoxicity against human MALME-3M cells; format: functional, cell-based; how it was run: as §1
[8] = system: SK-OV-3; assay: Cytotoxicity against human SKOV3 cells; format: functional, cell-based; how it was run: as §1
[9] = system: SK-MEL-28; assay: Cytotoxicity against human SK-MEL-28 cells; format: functional, cell-based; how it was run: as §1
[10] = system: SK-MEL-5; assay: Cytotoxicity against human SK-MEL-5 cells; format: functional, cell-based; how it was run: as §1
[11] = system: MOLT-4; assay: Cytotoxicity against human MOLT4 cells; format: functional, cell-based; how it was run: as §1
[12] = system: NCI-H460; assay: Cytotoxicity against human NCI-H460 cells; format: functional, cell-based; how it was run: as §1
[13] = system: Fusarium incarnatum; assay: Antimicrobial activity against Fusarium pallidoroseum at 50 ug/disk by Kirby-Bauer disk diffusion assay; format: functional, organism-based
[14] = system: Burkholderia thailandensis; assay: Antimicrobial activity against Burkholderia thailandensis at 50 ug/disk by Kirby-Bauer disk diffusion assay; format: functional
[15] = system: Escherichia coli; assay: Antimicrobial activity against Escherichia coli at 50 ug/disk by Kirby-Bauer disk diffusion assay; format: functional, organism-based
[16] = system: Staphylococcus aureus; assay: Antimicrobial activity against Staphylococcus aureus at 50 ug/disk by Kirby-Bauer disk diffusion assay; format: functional, organism-based
[17] = system: Candida albicans; assay: Antimicrobial activity against Candida albicans at 50 ug/disk by Kirby-Bauer disk diffusion assay; format: functional, organism-based

## [C-]#[N+]C(=C\c1ccc(OC)cc1)/C(=C/c1ccc(OC)cc1)[N+]#[C-]
[1]
  Activity: inactive
[2]
  Activity: inactive
[3]
  Activity: inactive
[4]
  Activity: inactive
[5]
  Activity: inactive
[6]
  Activity: inactive
[7]
  Activity: inactive
[8]
  Activity: inactive
[9]
  Activity: inactive
[10]
  Activity: inactive
[11]
  Activity: inactive
[12]
  Activity: inactive

## [C-]#[N+]C(=C\c1ccc(O)cc1)/C(=C/c1ccc(OC)cc1)[N+]#[C-]
[1]
  Activity: inactive
[2]
  Activity: inactive
[3]
  Activity: inactive
[4]
  Activity: inactive
[5]
  Activity: inactive
[6]
  Activity: inactive
[7]
  Activity: inactive
[8]
  Activity: inactive
[9]
  Activity: inactive
[10]
  Activity: inactive
[11]
  Activity: inactive
[12]
  Activity: inactive

## [C-]#[N+]C(=C\c1ccc(OC)cc1)/C(=C/c1ccc(OS(=O)(=O)O)cc1)[N+]#[C-]
[1]
  Activity: inactive
[13]
  Activity: inactive
[2]
  Activity: inactive
[3]
  Activity: inactive
[4]
  Activity: inactive
[5]
  Activity: inactive
[6]
  Activity: inactive
[7]
  Activity: inactive
[14]
  Activity: inactive
[8]
  Activity: inactive
[15]
  Activity: inactive
[9]
  Activity: inactive
[16]
  Activity: inactive
[10]
  Activity: inactive
[11]
  Activity: inactive
[17]
  Activity: inactive
[12]
  Activity: inactive

## COc1ccc(/C=C(NC=O)/C(=C/c2ccc(OC)cc2)NC=O)cc1
[1]
  IC50: > 2500 nM
[2]
  IC50: 860 nM
[3]
  IC50: 920 nM
[4]
  IC50: 890 nM
[5]
  IC50: 750 nM
[6]
  IC50: 700 nM
[7]
  IC50: 650 nM
[8]
  IC50: 840 nM
[9]
  IC50: 980 nM
[10]
  IC50: 810 nM
[11]
  IC50: > 2500 nM
[12]
  IC50: 1120 nM

## COc1ccc(/C=C(NC=O)/C(=C/c2ccc(OS(=O)(=O)O)cc2)NC=O)cc1
[1]
  Activity: inactive
[13]
  Activity: inactive
[2]
  Activity: inactive
[3]
  Activity: inactive
[4]
  Activity: inactive
[5]
  Activity: inactive
[6]
  Activity: inactive
[7]
  Activity: inactive
[14]
  Activity: inactive
[8]
  Activity: inactive
[15]
  Activity: inactive
[9]
  Activity: inactive
[16]
  Activity: inactive
[10]
  Activity: inactive
[11]
  Activity: inactive
[17]
  Activity: inactive
[12]
  Activity: inactive

## COc1ccc(/C=C(NC=O)/C(=C/c2ccc(O)cc2)NC=O)cc1
[1]
  IC50: 1370 nM
[2]
  IC50: 1720 nM
[3]
  IC50: > 2500 nM
[4]
  IC50: > 2500 nM
[5]
  IC50: > 2500 nM
[6]
  IC50: > 2500 nM
[7]
  IC50: > 2500 nM
[8]
  IC50: 2130 nM
[9]
  IC50: 2030 nM
[10]
  IC50: > 2500 nM
[11]
  IC50: 1810 nM
[12]
  IC50: 1840 nM
